In ChEMBL document CHEMBL3621160, “Pseudosaccharin amines as potent and selective KV1.5 blockers” (Bioorg Med Chem Lett, 2015):

Key:
Rattus norvegicus [1] = species: Rattus norvegicus; assay: Inhibition of rat L-type calcium channel dihydropyridine binding site at 10 uM relative to control
In short: (§1)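 Single-concentration screen at 10 µM across a panel of over 37 receptors and enzymes linked to cardiovascular effects or toxicity. Read-out is percent activity.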

[2] = molecular target: Protein kinase C (PKC) (Rattus norvegicus) (UniProt P05696+P68403+P09216+P63319+P09215+Q64617+Q9WTQ0+P09217); assay: Inhibition of rat PKC at 10 uM relative to control
In short: (§2)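 Screening panel of over 37 receptors and enzymes relevant to cardiovascular effects or toxicity. Each target was tested at a single concentration of 10 µM, with % activity reported.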

Rattus norvegicus [3] = species: Rattus norvegicus; assay: Inhibition of rat sodium channel site 2 at 10 uM relative to control; in short: as §1
[4] = molecular target: Acetylcholinesterase (Homo sapiens) (UniProt P22303); assay: Inhibition of human acetylcholinesterase at 10 uM relative to control
[5] = molecular target: L-type calcium channel, benzothiazepine binding site (Rattus norvegicus, UniProt P22002+P27732+Q02485); assay: Inhibition of rat L-type calcium channel benzothiazepine binding site at 10 uM relative to control; in short: as §2
Rattus norvegicus [6] = species: Rattus norvegicus; assay: Inhibition of rat choline transporter at 10 uM relative to control; in short: as §1
[7] = molecular target: Histamine H2 receptor (Homo sapiens) (UniProt P25021); assay: Inhibition of human histamine H2 receptor at 10 uM relative to control; in short: as §2
Sequence of Histamine H2 receptor (Homo sapiens) (P25021 whole entry): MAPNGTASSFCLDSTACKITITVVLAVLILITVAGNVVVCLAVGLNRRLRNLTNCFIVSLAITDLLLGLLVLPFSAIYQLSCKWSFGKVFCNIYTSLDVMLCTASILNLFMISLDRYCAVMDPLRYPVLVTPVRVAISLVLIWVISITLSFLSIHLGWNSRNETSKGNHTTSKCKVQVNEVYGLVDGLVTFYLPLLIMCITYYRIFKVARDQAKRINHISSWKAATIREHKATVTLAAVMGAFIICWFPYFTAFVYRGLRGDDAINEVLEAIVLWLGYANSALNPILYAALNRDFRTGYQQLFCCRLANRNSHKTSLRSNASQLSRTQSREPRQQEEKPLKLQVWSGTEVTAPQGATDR

Homo sapiens [8] = species: Homo sapiens; assay: Inhibition of human nicotinic acetylcholine receptor at 10 uM relative to control; in short: as §1
[9] = molecular target: Sodium-dependent dopamine transporter (Homo sapiens) (UniProt Q01959); assay: Inhibition of human DAT at 10 uM relative to control; in short: as §2
Sequence of Sodium-dependent dopamine transporter (Homo sapiens) (Q01959 whole entry): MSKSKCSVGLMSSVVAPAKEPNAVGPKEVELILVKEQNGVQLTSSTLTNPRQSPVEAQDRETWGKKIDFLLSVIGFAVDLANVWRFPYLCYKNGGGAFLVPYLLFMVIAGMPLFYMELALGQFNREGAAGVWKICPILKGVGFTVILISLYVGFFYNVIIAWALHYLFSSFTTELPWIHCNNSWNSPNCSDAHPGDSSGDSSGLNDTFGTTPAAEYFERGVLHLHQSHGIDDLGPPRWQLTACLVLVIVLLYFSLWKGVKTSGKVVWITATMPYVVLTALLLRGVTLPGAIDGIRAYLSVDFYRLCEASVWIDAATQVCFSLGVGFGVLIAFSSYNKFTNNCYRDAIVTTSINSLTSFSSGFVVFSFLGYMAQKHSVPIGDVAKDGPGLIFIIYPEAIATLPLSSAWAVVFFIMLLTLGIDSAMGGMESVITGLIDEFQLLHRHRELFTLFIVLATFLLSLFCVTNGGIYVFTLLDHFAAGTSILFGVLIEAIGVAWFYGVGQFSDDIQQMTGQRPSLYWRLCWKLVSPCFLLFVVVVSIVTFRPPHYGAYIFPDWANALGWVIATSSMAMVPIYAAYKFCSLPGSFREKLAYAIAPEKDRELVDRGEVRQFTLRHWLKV

MAO-B = MAO-B (Homo sapiens, UniProt P27338); assay: Inhibition of human MAOB at 10 uM relative to control; in short: as §2
Sequence of MAO-B (P27338 whole entry): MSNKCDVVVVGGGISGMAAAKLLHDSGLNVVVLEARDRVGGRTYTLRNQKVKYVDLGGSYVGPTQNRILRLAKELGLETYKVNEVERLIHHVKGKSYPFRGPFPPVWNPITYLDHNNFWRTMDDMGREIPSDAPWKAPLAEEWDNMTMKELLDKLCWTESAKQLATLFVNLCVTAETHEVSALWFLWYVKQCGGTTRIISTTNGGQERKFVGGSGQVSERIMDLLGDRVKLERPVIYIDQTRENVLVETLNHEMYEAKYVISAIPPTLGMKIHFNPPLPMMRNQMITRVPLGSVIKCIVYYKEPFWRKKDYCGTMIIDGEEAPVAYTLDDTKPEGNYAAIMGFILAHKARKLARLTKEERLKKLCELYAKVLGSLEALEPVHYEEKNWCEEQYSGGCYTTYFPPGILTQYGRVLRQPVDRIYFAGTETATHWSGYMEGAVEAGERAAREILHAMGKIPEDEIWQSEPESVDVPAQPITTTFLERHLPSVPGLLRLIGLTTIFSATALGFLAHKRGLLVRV

[10] = molecular target: Sodium-dependent noradrenaline transporter (Homo sapiens) (UniProt P23975); assay: Inhibition of human NET at 10 uM relative to control; in short: as §2
Sequence of Sodium-dependent noradrenaline transporter (Homo sapiens) (P23975 whole entry): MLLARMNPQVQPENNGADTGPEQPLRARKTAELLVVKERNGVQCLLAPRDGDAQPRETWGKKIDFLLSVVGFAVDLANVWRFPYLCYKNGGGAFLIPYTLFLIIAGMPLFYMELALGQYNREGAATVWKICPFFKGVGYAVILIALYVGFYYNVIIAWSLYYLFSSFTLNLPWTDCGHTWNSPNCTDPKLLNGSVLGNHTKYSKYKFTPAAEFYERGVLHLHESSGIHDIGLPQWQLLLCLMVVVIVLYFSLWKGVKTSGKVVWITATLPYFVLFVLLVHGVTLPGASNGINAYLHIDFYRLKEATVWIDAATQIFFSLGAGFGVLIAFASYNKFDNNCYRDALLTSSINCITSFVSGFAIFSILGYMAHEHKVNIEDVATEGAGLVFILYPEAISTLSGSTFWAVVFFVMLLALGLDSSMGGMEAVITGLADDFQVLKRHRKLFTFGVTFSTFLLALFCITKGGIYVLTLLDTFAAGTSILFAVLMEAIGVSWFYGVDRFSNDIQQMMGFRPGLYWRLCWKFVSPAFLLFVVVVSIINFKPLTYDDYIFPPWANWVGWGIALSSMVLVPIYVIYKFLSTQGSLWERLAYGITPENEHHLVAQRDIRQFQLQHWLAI

[11] = molecular target: 5-hydroxytryptamine receptor 2B (Homo sapiens) (UniProt P41595); assay: Inhibition of human 5HT-2B receptor at 10 uM relative to control; in short: as §2
[12] = molecular target: Carnitine O-palmitoyltransferase 1, liver isoform (Rattus norvegicus) (UniProt P32198); assay: Inhibition of rat carnitine palmitoyltransferase-1 at 10 uM relative to control; in short: as §2
[13] = molecular target: Adrenergic receptor alpha-1 (Rattus norvegicus) (UniProt P15823+P23944+P43140); assay: Inhibition of rat alpha-1 adrenergic receptor at 10 uM relative to control; in short: as §2
[14] = molecular target: Phosphodiesterase 3 (Homo sapiens) (UniProt Q14432+Q13370); assay: Inhibition of human PDE3 at 10 uM relative to control; format: protein assay
[15] = molecular target: Estrogen receptor (Homo sapiens) (UniProt P03372); assay: Inhibition of human ER-alpha at 10 uM relative to control; in short: as §2
Sequence of Estrogen receptor (Homo sapiens) (P03372 whole entry): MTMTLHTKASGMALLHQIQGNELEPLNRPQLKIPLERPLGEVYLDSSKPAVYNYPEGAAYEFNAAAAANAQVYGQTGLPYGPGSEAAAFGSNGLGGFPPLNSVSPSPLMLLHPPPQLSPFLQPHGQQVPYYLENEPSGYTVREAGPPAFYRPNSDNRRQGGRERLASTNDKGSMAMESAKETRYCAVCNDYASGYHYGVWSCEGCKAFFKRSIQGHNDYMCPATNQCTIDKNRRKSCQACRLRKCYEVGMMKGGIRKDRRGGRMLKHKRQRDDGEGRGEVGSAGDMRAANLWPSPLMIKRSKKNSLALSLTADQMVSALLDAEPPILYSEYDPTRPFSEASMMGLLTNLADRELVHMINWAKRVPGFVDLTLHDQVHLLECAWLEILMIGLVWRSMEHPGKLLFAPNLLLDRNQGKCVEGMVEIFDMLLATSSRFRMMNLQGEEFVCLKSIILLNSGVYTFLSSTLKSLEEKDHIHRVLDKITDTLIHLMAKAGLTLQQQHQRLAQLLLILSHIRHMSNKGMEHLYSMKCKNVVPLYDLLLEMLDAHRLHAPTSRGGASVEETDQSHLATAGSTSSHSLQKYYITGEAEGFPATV

[16] = Metabolic stability in human liver microsomes assessed as compound remaining at 3 uM after 10 mins; format: ADME; details: read-out: Stability
In short: (§3)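 Parent compound at 3 µM was incubated 10 min in human, rat or mouse liver microsomes with appropriate co-factors. Read-out is percent of parent remaining.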

[17] = Metabolic stability in rat liver microsomes assessed as compound remaining at 3 uM after 10 mins; format: ADME; details: read-out: Stability; in short: as §3
[18] = Metabolic stability in mouse liver microsomes assessed as compound remaining at 3 uM after 10 mins; format: ADME; details: read-out: Stability; in short: as §3
Homo sapiens [19] = species: Homo sapiens; assay: Inhibition of calcium channel (unknown origin) at 10 uM relative to control
In short: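 Calcium (ICa) and sodium (INa) currents were measured as percent inhibition at a single concentration of 10 µM. Values are means of 2-4 experiments.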

hERG (KCNH2) = hERG (KCNH2) (Homo sapiens, UniProt Q12809); assay: Inhibition of human ERG at 10 uM relative to control; in short: as §2
[20] = Cmax in rat at 2 mg/kg administered as intra-arterial infusion for 10 mins and 5 mg/kg, po; format: ADME, organism-based; set-up: route oral; details: in vivo
In short: (§4)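 Rats (3 per compound) received intra-arterial infusion over 10 min or oral gavage. Vehicle for both routes was 40% PEG 400, 40% water and 20% ethanol. Values are means of 3 animals.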

[21] = AUC in rat at 5 mg/kg, po; format: ADME, organism-based; details: in vivo; in short: as §4
[22] = Clearance in rat at 2 mg/kg administered as intra-arterial infusion for 10 mins and 5 mg/kg, po; format: ADME, organism-based; details: in vivo, iv; in short: as §4
[23] = Oral bioavailability in rat at 5 mg/kg; format: ADME, organism-based; details: in vivo; in short: as §4
Rattus norvegicus [24] = species: Rattus norvegicus; assay: Inhibition of rat muscarinic acetylcholine receptor at 10 uM relative to control; in short: as §1
Rattus norvegicus [25] = assay: Toxicity in rat assessed as increase in blood pressure at 3 mg/kg, iv administered as infusion for 5 mins; format: organism-based; details: in vivo
In short: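 Rats were dosed at 3 mg/Kg. QT interval on ECG, mean blood pressure (% change) and plasma concentration were measured. Values are means of 2-4 experiments.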

Oryctolagus cuniculus [26] = species: Oryctolagus cuniculus; assay: Toxicity in rabbit assessed as effect on ventricular effective refractory period; format: organism-based, Cardiac ventricle; details: in vivo
In short: (§5)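 Rabbits were dosed at 0.3, 1.0 and 3.0 mg/Kg. Effective refractory period was measured in atrium and ventricle, and blood pressure was recorded. The plasma concentration giving 20% atrial ERP prolongation (EC20) was calculated.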

Oryctolagus cuniculus [27] = assay: Toxicity in rabbit assessed as increase in blood pressure at 0.3 to 3 mg/kg; format: organism-based; details: in vivo; in short: as §5
[28] = Cmax in rabbit at 0.3 to 3 mg/kg; format: ADME, organism-based, Oryctolagus cuniculus; details: in vivo; in short: as §5
MAO-A = MAO-A (Homo sapiens, UniProt P21397); assay: Inhibition of human MAOA at 10 uM relative to control; in short: as §2
Sequence of MAO-A (P21397 whole entry): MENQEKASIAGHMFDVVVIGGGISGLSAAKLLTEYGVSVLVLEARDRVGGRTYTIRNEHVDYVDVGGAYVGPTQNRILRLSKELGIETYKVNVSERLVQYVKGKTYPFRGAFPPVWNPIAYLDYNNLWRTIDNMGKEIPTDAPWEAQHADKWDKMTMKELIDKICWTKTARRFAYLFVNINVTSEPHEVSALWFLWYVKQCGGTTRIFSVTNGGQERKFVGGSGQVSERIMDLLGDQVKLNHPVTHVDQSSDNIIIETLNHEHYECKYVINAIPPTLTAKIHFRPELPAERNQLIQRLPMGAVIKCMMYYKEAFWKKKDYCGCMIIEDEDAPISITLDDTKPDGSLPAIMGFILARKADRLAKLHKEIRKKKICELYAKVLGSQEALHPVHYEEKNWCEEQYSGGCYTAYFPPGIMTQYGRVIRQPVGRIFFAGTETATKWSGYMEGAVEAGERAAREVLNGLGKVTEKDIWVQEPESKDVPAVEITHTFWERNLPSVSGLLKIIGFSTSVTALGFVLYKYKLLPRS

[29] = molecular target: D(1A) dopamine receptor (Homo sapiens) (UniProt P21728); assay: Inhibition of human dopamine D1 receptor at 10 uM relative to control; in short: as §2
[30] = molecular target: Somatostatin receptor type 2 (Homo sapiens) (UniProt P30874); assay: Inhibition of human SS2 receptor at 10 uM relative to control; in short: as §2
[31] = molecular target: Adrenergic receptor beta (Rattus norvegicus) (UniProt P18090+P10608+P26255); assay: Inhibition of rat beta adrenergic receptor at 10 uM relative to control; in short: as §2
[32] = molecular target: D(3) dopamine receptor (Homo sapiens) (UniProt P35462); assay: Inhibition of human dopamine D3 receptor at 10 uM relative to control; in short: as §2
[33] = molecular target: D(2) dopamine receptor (Homo sapiens) (UniProt P14416); assay: Inhibition of human dopamine D2S receptor at 10 uM relative to control; in short: as §2
[34] = molecular target: 5-hydroxytryptamine receptor 4 (Cavia porcellus) (UniProt O70528); assay: Inhibition of guinea pig 5-HT4 receptor at 10 uM relative to control; in short: as §2
Sequence of 5-hydroxytryptamine receptor 4 (Cavia porcellus) (O70528 whole entry): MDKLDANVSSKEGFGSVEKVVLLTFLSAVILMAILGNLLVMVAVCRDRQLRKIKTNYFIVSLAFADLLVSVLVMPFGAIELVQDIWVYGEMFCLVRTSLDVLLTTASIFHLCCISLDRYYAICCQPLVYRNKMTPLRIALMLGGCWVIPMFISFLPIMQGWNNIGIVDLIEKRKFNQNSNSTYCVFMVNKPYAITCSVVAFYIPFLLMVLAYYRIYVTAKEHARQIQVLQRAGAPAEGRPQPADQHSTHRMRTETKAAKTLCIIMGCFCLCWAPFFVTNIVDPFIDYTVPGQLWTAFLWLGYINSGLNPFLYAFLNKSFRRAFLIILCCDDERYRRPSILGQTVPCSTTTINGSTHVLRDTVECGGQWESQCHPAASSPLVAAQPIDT

[35] = molecular target: Sodium-dependent serotonin transporter (Homo sapiens) (UniProt P31645); assay: Inhibition of human SERT at 10 uM relative to control; in short: as §2
Sequence of Sodium-dependent serotonin transporter (Homo sapiens) (P31645 whole entry, looked up): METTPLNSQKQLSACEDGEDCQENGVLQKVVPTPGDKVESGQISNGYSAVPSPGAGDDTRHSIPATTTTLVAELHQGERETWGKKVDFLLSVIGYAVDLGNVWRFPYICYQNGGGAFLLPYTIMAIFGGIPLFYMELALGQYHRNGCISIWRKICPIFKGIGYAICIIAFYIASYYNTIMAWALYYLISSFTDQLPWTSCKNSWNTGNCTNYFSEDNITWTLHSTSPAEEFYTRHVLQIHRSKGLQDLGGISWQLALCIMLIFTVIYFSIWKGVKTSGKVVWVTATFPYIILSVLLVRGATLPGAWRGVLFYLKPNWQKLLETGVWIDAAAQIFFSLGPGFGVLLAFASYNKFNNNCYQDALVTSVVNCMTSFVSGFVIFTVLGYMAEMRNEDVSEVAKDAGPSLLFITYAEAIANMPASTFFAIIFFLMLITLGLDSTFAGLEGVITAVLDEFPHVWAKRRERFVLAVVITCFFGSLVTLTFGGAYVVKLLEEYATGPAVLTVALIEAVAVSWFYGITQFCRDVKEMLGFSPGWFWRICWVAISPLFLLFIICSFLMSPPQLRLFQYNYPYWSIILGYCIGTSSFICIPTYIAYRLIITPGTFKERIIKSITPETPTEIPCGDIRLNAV

[36] = molecular target: Adenosine receptor A2a (Homo sapiens) (UniProt P29274); assay: Inhibition of human adenosine A2A receptor at 10 uM relative to control; in short: as §2
Sequence of Adenosine receptor A2a (Homo sapiens) (P29274 whole entry): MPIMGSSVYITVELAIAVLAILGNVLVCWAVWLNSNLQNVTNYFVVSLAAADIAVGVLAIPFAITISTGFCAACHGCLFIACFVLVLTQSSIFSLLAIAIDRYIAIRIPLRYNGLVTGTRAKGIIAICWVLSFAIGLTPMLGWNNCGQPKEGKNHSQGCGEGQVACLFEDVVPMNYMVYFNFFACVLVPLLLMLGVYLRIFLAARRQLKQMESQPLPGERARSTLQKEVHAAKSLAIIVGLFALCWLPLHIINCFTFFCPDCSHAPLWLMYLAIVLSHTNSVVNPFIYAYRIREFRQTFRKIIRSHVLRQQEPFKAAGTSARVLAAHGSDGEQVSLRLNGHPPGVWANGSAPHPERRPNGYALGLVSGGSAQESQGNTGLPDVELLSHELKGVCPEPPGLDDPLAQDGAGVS

Rattus norvegicus [37] = species: Rattus norvegicus; assay: Inhibition of rat opioid receptor at 10 uM relative to control; in short: as §1
[38] = molecular target: Phosphodiesterase 4 (Homo sapiens) (UniProt P27815+Q08499+Q07343+Q08493); assay: Inhibition of human PDE4 at 10 uM relative to control; format: protein assay; in short: as §2

SMILES: COc1cccc2c1C(NC[C@]1(c3ccccc3)CC[C@H](O)CC1)=NS2(=O)=O
- inhibition (Rattus norvegicus [1]): 3%
- inhibition [2]: 9%
- inhibition (Rattus norvegicus [3]): 9%
- inhibition [4]: 53%
- inhibition at 10 µM [5]: 0%
- inhibition (Rattus norvegicus [6]): 17%
- inhibition [7]: 19%
- inhibition (Homo sapiens [8]): 12%
- inhibition [9]: 18%
- inhibition at 10 µM (MAO-B): 3%
- inhibition [10]: 8%
- inhibition [11]: 2%
- inhibition [12]: 4%
- inhibition [13]: 13%
- inhibition [14]: 53%
- inhibition [15]: -1%
- remaining at 10 min, 3 µM [16]: 90%
- remaining at 10 min, 3 µM [17]: 68%
- remaining at 10 min, 3 µM [18]: 53%
- inhibition (Homo sapiens [19]): 14%
- inhibition at 10 µM (hERG (KCNH2)): 54%
- Cmax [20]: 1.7 µM
- AUC [21]: 2.7 µM·h
- clearance [22]: 27 mL/min/kg
- bioavailability [23]: 34%
- inhibition (Rattus norvegicus [24]): 24%
- Activity (Rattus norvegicus [25]): 13%
- Activity (Oryctolagus cuniculus [26]): Non-toxic
- Activity (Oryctolagus cuniculus [27]): 19%
- Cmax [28]: 6.1 µM
- inhibition at 10 µM (MAO-A): 3%
- inhibition [29]: 0%
- inhibition [30]: 4%
- inhibition [31]: -4%
- inhibition [32]: -9%
- inhibition [33]: 4%
- inhibition [34]: 5%
- inhibition [35]: 10%
- inhibition [36]: -5%
- inhibition (Rattus norvegicus [37]): 23%
- inhibition [38]: 26%

SMILES: COc1cccc2c1C(NC[C@]1(c3ccccc3)CC[C@H](NC(=O)OC(C)C)CC1)=NS2(=O)=O
- inhibition (Rattus norvegicus [1]): 13%
- inhibition [2]: 29%
- inhibition (Rattus norvegicus [3]): 30%
- inhibition [4]: 55%
- inhibition at 10 µM [5]: 15%
- inhibition (Rattus norvegicus [6]): 1%
- inhibition [7]: 19%
- inhibition (Homo sapiens [8]): 10%
- inhibition [9]: 37%
- inhibition at 10 µM (MAO-B): 9%
- inhibition [10]: 6%
- inhibition [11]: 27%
- inhibition [12]: 0%
- inhibition [13]: -6%
- inhibition [14]: 15%
- inhibition [15]: 4%
- remaining at 10 min, 3 µM [16]: 85%
- remaining at 10 min, 3 µM [17]: 29%
- remaining at 10 min, 3 µM [18]: < 1%
- inhibition (Homo sapiens [19]): 41%
- inhibition at 10 µM (hERG (KCNH2)): 68%
- Cmax [20]: 0.93 µM
- AUC [21]: 1.8 µM·h
- clearance [22]: 9.4 mL/min/kg
- bioavailability [23]: 7.2%
- inhibition (Rattus norvegicus [24]): 15%
- Activity (Rattus norvegicus [25]): 44%
- Activity (Oryctolagus cuniculus [26]): Non-toxic
- Activity (Oryctolagus cuniculus [27]): 17%
- Cmax [28]: 4.7 µM
- inhibition at 10 µM (MAO-A): 10%
- inhibition [29]: 3%
- inhibition [30]: 6%
- inhibition [31]: 0%
- inhibition [32]: 11%
- inhibition [33]: -2%
- inhibition [34]: 25%
- inhibition [35]: -6%
- inhibition [36]: 23%
- inhibition (Rattus norvegicus [37]): 64%
- inhibition [38]: 25%
